KCNK9 inh = KCNK9 potassium channel inhibitors, primary screen, HEK293 cells, thallium flux | Potassium channel subfamily K member 9 (Homo sapiens), Q9NPC2 | FluxOR thallium flux fluorescence; hits give low values | B-score at 10 µM | hit rate 1.2% among 310,000 | AID 488922, 2010;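 active = ratio B-score over 3 SD below the library mean, with starting fluorescence within 5 SD of its mean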;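 note: negative B-score means less thallium flux so channel inhibition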
Target sequence (Q9NPC2 whole entry, looked up): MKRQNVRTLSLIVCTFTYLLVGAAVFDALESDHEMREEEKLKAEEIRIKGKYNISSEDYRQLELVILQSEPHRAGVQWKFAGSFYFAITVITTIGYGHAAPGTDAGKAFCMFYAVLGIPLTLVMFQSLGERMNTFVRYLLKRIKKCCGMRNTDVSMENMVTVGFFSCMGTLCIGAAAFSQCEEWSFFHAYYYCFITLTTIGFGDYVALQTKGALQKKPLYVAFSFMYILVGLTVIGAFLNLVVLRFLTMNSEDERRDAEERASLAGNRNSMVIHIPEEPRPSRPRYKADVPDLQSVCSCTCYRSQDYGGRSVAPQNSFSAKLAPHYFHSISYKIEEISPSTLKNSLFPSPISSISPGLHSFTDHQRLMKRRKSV
PHOSPHO1 block = PubChem AID 1565. Phosphoethanolamine/phosphocholine phosphatase (Homo sapiens), Q8TCT1. recombinant PHOSPHO1, absorbance phosphatase assay. inhibition, % at 13.3 µM. hit rate 1.1% among 290,000; in the data active = inhibition above about 60%
Target sequence (Q8TCT1 whole entry, looked up): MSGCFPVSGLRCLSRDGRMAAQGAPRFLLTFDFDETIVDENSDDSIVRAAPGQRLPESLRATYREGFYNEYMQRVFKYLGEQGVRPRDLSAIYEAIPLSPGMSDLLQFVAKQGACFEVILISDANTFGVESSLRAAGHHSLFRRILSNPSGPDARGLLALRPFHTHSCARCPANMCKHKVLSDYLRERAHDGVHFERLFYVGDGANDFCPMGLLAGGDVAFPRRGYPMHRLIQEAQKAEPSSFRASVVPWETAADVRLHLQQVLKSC
KCNQ1 act = potentiators or activators of KCNQ1 channel, primary screen, cell-based, thallium flux, high-throughput; CHO-K1 KCNQ1, thallium flux FluxOR fluorescence; hits give high values; B-score at 10 µM; hit rate 0.35% among 310,000; Potassium voltage-gated channel subfamily KQT member 1 (Homo sapiens), P51787;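 active = fluorescence ratio B-score, a plate-corrected score, at least three library SD, with initial intensity B-score within 5 SD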
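System: Stable KCNQ1 CHO-K1 line | Incubation: 90 min dye loading and 20 min compound exposure, both at room temperature | Measure: Ratio B score | Medium: Assay buffer for compound exposure, DMSO matched across wells | Compound dosing: Single-concentration screen | Probe or stimulus: K+/Tl+ depolarizing stimulus | Measured by: Kinetic FluxOR fluorescence, 10 s baseline plus 110 s post-stimulus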
KCNK3 block = human KCNK3 channel inhibitors, primary screen, CHO cells, FluxOR thallium flux, B-score | Potassium channel subfamily K member 3 (Homo sapiens), O14649 | FluxOR fluorescence; hits give low values | B-score at 10 µM | hit rate 0.84% among 340,000 | AID 602410, 2012;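 active = B-score under library mean minus 4 SD, starting fluorescence ratio at most library mean plus 5 SD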;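 note: more negative B-score means stronger inhibition of thallium flux through KCNK3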
KCNQ1 block = inhibitors of human KCNQ1 channel, primary screen, cell-based, thallium flux, high-throughput | AID 2642, 2010 | hit rate 1.3% among 310,000 | Potassium voltage-gated channel subfamily KQT member 1 (Homo sapiens), P51787 | CHO-K1 KCNQ1, FluxOR thallium flux fluorescence; hits give high values | B-score at 10 µM;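 active = compounds whose thallium flux B-score, printed positive for inhibition, exceeds three library SD while starting fluorescence stays within three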;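 note: channel opened by potassium depolarization with thallium stimulus after 20 min compound exposure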
hERG protect = hERG rescue from dofetilide block, primary screen, cell-based, CHO-hERG, FluxOR thallium flux, dofetilide IC70; hit rate 0.51% among 310,000; dofetilide IC70 present; activation (rescue from dofetilide block), less the hit threshold, % at 10 µM; Voltage-gated inwardly rectifying potassium channel KCNH2 (Homo sapiens), Q12809;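 active = activation above the mean of controls blocked by dofetilide plus 5 SD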;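 note: thallium influx through hERG after potassium depolarization seen as dye fluorescence rise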
KCNK3 inh conf = retest of human KCNK3 channel inhibitors, confirmation, CHO cells, FluxOR thallium flux, triplicate | shares compounds with KCNK3 block | FluxOR fluorescence; 0% buffer, 100% carvedilol maximal block | ratio percent of control, % at 10 µM | hit rate 99% among 2,400;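 active = ratio percent of control, averaged over triplicates, above buffer control mean plus 5 SD, cut at about 64% in these data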;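 note: ratio is the fluorescence rise from min to max over baseline after thallium stimulus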
KCNK3 noninduced = thallium flux inhibition in non-induced cells, primary screen, counter-screen for KCNK3 inhibitor project, cell-based, non-induced KCNK3 line, FluxOR thallium, triplicate. AID 651747, 2012. thallium flux ratio (lower = more inhibition) at 10 µM. non-induced KCNK3 parental cells; hits give low values. shares compounds with KCNK3 block. hit rate 40% among 2,400;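 active = thallium flux ratio, averaged over three wells, more than 5 SD below the buffer control mean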;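 note: host cells are CHO cells without KCNK3 induction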
Large screens that a line does not name were inactive (follow-up assays come after a bar, where shown). Only some compounds are listed: those with a hit (about 4% of all), similar ones and a draw of the others.

C/C(=C\C(=O)c1ccc(Cl)cc1)NCc1ccc2c(c1)OCO2	PHOSPHO1 block 84.6, KCNK3 block -9.76 | KCNK3 inh conf 84.3 | KCNK3 noninduced 0.155
CC1CN(c2nc3ccccc3nc2SCC(=O)Nc2ccc(F)cc2)CC(C)O1 (configuration not stated)	KCNK3 block -8.7 | KCNK3 inh conf 106 | KCNK3 noninduced 0.14
COc1ccc(CN(C)C(=O)c2ccc(Oc3ccccc3)cc2)cc1F	none
CCN(c1ccc(OC)cc1)S(=O)(=O)c1ccc(-c2cc(C)no2)s1	KCNK3 block -12 | KCNK3 inh conf 119 | KCNK3 noninduced inactive
COCCN(CCOC)c1nc(-c2ccc(Cl)cc2)nc2ccccc12	KCNK9 inh -7.6, KCNK3 block -9.2 | KCNK3 inh conf 128 | KCNK3 noninduced inactive
CNC(=O)c1ccccc1-c1cn(C)c2ccccc2c1=O	none
N#Cc1cnc(NCc2ccc(Cl)cc2Cl)nc1	KCNK3 block -11.7 | KCNK3 inh conf 107.7 | KCNK3 noninduced inactive
O=C(Cn1c(=O)c2cccn2c2cccnc21)N1CCN(c2ccccc2F)CC1	none
O=C(c1cc2c(ccc3ccccc32)o1)N1CCCCC1	KCNK3 block -9.1 | KCNK3 inh conf 84 | KCNK3 noninduced inactive
CC(NC(=O)c1cc(-c2ccccn2)nc2ccc(Cl)cc12)C1CCCO1 (configuration not stated)	none
Fc1ccc(C2=Nc3cccc4cccc(c34)N2)cc1	none
COC(=O)C1=C(C)N=C2SC(C)C(=O)N2C1c1ccc(C(=O)OC)cc1 (configuration not stated)	KCNK3 block -8.7 | KCNK3 inh conf 106 | KCNK3 noninduced inactive
CCn1c(SCC(=O)Nc2oc(-c3ccccc3)c(-c3ccccc3)c2C#N)nnc1-c1ccncc1	KCNK3 block -9.3 | KCNK3 inh conf 118 | KCNK3 noninduced 0.14
COc1ccccc1NC(=O)C(C)OC(=O)CCCc1c[nH]c2ccccc12 (configuration not stated)	KCNK9 inh -7.2, KCNK3 block -10 (no result: PHOSPHO1 block) | KCNK3 inh conf 104 | KCNK3 noninduced inactive
c1csc(-c2cn3ccc4ccccc4c3n2)c1	none
CCOC(=O)c1ccc(NC2c3ccccc3C(=O)N2c2cccnc2)cc1 (configuration not stated)	KCNK3 block -9.7 | KCNK3 inh conf 112 | KCNK3 noninduced inactive
CSc1cccc(CN2CCC(CO)(Cc3cccc(C(F)(F)F)c3)CC2)c1	KCNK3 block -11.1 | KCNK3 inh conf 115.7 | KCNK3 noninduced 0.148
CCOC(=O)c1c(NC(=O)C2COc3ccccc3O2)sc(C)c1C (configuration not stated)	KCNK3 block -8.8 | KCNK3 inh conf 107 | KCNK3 noninduced 0.14
CN(CC(=O)Nc1ccc(F)cc1Cl)Cc1cccs1	KCNK3 block -9.5 | KCNK3 inh conf 85 | KCNK3 noninduced inactive
O=C(CSc1ccccc1Cl)N1CCC(c2nc3ccccc3s2)CC1	KCNK3 block -9.83 | KCNK3 inh conf 107.3 | KCNK3 noninduced inactive
COc1ccc(CNC2c3ccccc3-c3ccccc32)cc1OC	none
Cc1nnc(NC(=O)CSc2nc(CC(C)C)nc3c2c(=O)n(C)c(=O)n3C)s1	none
COc1ccc(C(=O)CC(Nc2ccc([N+](=O)[O-])cc2)c2ccc(Cl)cc2)cc1 (configuration not stated)	KCNK9 inh -6.7, KCNK3 block -9.1, KCNQ1 block 12 | KCNK3 inh conf 132 | KCNK3 noninduced 0.14
Cc1ccc(C)c(-c2cc(C(=O)Nc3cccnc3)c3ccccc3n2)c1	KCNK9 inh -8, KCNK3 block -12, KCNQ1 block 6 | KCNK3 inh conf 125 | KCNK3 noninduced 0.12
Cc1cccc(NC(=S)N(Cc2ccco2)C(C)c2cccs2)c1 (configuration not stated)	KCNK3 block -9.7 | KCNK3 inh conf 94 | KCNK3 noninduced inactive
CC(C)n1nnc(-c2ccc(OCc3ccccc3F)cc2)n1	KCNK9 inh -7.9, KCNK3 block -9.1 | KCNK3 inh conf 99 | KCNK3 noninduced inactive
Oc1cc2c(cc1CN1CCN(c3cccc(C(F)(F)F)c3)CC1)CCC2	KCNK3 block -9.4 | KCNK3 inh conf 100 | KCNK3 noninduced 0.15
Cc1ccc(S(=O)(=O)Nc2ccc(N(C)S(=O)(=O)c3ccc(C)cc3)cc2)cc1	KCNK9 inh -7 | KCNK3 inh conf 86 | KCNK3 noninduced inactive
Cc1ccccc1-n1c(-c2ccco2)n[nH]c1=S	none
CCOc1ccc(C(=O)C(C)OC(=O)C2CCN(c3ccc(C(F)(F)F)cn3)CC2)cc1 (configuration not stated)	KCNK3 block -9.4, KCNQ1 block 8 (no result: PHOSPHO1 block) | KCNK3 inh conf 83 | KCNK3 noninduced 0.16
CN(C)c1ccc(/C=C/c2cc[n+]([O-])cc2)cc1	none (no result: KCNK3 block)
CN(C(=O)Nc1ccc(Cl)cc1Cl)[C@H]1c2cc(Br)ccc2OC[C@H]1CO	KCNK3 block -8.9 | KCNK3 inh conf 100 | KCNK3 noninduced inactive
O=C(COc1ccccc1)Nc1ccccc1N1CCCCC1	KCNK3 block -11 | KCNK3 inh conf 128 | KCNK3 noninduced inactive
Cc1nn(-c2ccc3ccccc3c2)c(=O)c2ccccc12	KCNK3 block -8.9 | KCNK3 inh conf 92 | KCNK3 noninduced inactive
Cc1cccnc1NC(=O)CN1C(=O)COc2ccc(Cl)cc21	none (no result: PHOSPHO1 block)
CC(C)Nc1ccc(C(CC(N)=O)NC(=O)Cc2ccc(Cl)cc2)cc1[N+](=O)[O-] (configuration not stated)	none
COc1ccc(S(=O)(=O)N2CCN(C(=O)C3CC3)CC2)cc1	none
CC1=CS(=O)(=O)CC1Sc1nc(C)n[nH]1 (configuration not stated)	none
Cc1c(/C=N/NC(=O)c2ccccc2O)c2ccccn2c1C(=O)c1ccc(F)cc1	KCNK9 inh -7.9, KCNK3 block -11, KCNQ1 block 10 | KCNK3 inh conf 129 | KCNK3 noninduced 0.16
CCOc1ccc(C2=NNC(c3cccs3)=Nc3ccc(OCC)cc32)cc1	none (no result: KCNK3 block)
CC1CCN(c2ccccc2NC(=O)c2cc3ccccc3o2)CC1	KCNK3 block -9.74 | KCNK3 inh conf 105.7 | KCNK3 noninduced inactive
COc1cccc(C(=O)Cn2c(N3CCOCC3)nc3c2c(=O)n(C)c(=O)n3C)c1	none
CC(=O)N1CCN(C(=O)CSc2nc3c(cnn3-c3ccccc3)c(=O)[nH]2)CC1	none
